Bioassay records from PubChem.
JMJD2C inh – inhibitors of GASC-1 histone demethylase, primary screen, biochemical, fluorescence, DELFIA europium; GST-JMJD2C(1-420) H3K9me3 demethylation; inhibition, % at 2.35 µM; actives 0.069% (n = 330,000);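 active = more than half of a compound's replicate wells show inhibition beyond 50%, single wells judged on their own value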;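 also: signal counts dimethyl H3K9 product captured on neutravidin plate; 0% = median of DMSO wells and 100% = 0.3 times that DMSO median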
PAD4 FP inh – human PAD4 inhibitors, primary screen, biochemical, fluorescence polarization, 1536-well format; Protein-arginine deiminase type-4 (Homo sapiens), Q9UM07; recombinant PAD4, RCA probe fluorescence polarization; inhibition, % at 6.36 µM; actives 0.41% (n = 330,000); AID 485272, 2010;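 active = percent inhibition above a cutoff equal to the mean of all tested compounds plus 3 SD, cut at about 15% in these data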;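 also: 0% = PAD4 with RCA probe and DMSO and 100% = probe without PAD4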
TDP2 inh – human TDP2 enzyme inhibitors, primary screen, biochemical, epi absorbance, recombinant enzyme | Tyrosyl-DNA phosphodiesterase 2 (Homo sapiens), O95551 | T5PNP hydrolysis, p-nitrophenol absorbance 415 nm | inhibition, % at 12.8 µM | actives 0.34% (n = 370,000) | AID 720702, 2013;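 active = inhibition above the mean of all tested compounds plus 3 SD, set per campaign, cut at about 25% in these data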;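 also: 0% = DMSO with enzyme and 100% = buffer with substrate but no TDP2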
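System: recombinant human TDP2 / Amount: 120 nM TDP2 per well / Also added: 5 mM T5PNP chromogenic substrate / Doses: 12.8 µM single point, 1% DMSO / Incubation: 2 h at 37 °C / Detection: p-Nitrophenol epi absorbance / Evaluation: % inhibition relative to enzyme-containing and enzyme-free wells / Repeats: singlicate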
GSTO1 counter – inhibitors of recombinant GSTO1, primary screen, counter-screen for RBBP9 inhibitor project, biochemical, fluorescence polarization | AID 1974, 2009 | inhibition, % at 5.96 µM | actives 1.1% (n = 300,000) | activity-based probe fluorescence polarization;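 active = inhibition above the campaign mean inhibition plus 3 SD, cut at about 35% in these data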;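 also: 0% = GSTO1-1 with DMSO and 100% = wells lacking GSTO1-1 enzyme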
Target sequence (P78417 whole entry, looked up): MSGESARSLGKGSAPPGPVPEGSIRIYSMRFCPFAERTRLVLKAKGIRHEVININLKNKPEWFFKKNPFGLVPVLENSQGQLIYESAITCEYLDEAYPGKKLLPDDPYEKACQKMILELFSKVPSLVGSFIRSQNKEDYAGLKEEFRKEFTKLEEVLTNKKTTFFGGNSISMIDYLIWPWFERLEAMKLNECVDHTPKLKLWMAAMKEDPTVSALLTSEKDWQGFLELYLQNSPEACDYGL
Apaf-1 inh – inhibitors of human Apaf-1 apoptosome, primary screen, biochemical, DEVD-Rh110 fluorescence, uHTS; Apoptotic protease-activating factor 1 (Homo sapiens), O14727; reconstituted apoptosome caspase-3 activity; inhibition, % at 20 µM; actives 0.71% (n = 330,000); AID 489030, 2010; active = inhibition of at least 40% at 20 µM;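 also: plate controls were DMSO wells for no effect and DEVD-CHO caspase inhibitor wells for full effect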
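System: reconstituted apoptosome with Apaf-1, cytochrome c, caspase-9, procaspase-3, dATP; Signal: Rh110 fluorescence intensity; Schedule: 30 min compound preincubation, 50 min activation, room temperature; Reagent: cytochrome c trigger plus (Z-DEVD)2-Rh110 caspase-3 substrate.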
UBC9 SUMO inh – inhibitors of in vitro SUMOylation cascade, primary screen, biochemical, HTRF, uHTS | SUMO-conjugating enzyme UBC9 (Homo sapiens), P63279 | HTRF SUMOylation assay, SAE1/SAE2 + UBC9 | inhibition, % at 35 µM | actives 0.36% (n = 290,000) | AID 2006, 2009; in the data active = inhibition above about 50%, passing the limit was not always enough
Target sequence (P63279 whole entry, looked up): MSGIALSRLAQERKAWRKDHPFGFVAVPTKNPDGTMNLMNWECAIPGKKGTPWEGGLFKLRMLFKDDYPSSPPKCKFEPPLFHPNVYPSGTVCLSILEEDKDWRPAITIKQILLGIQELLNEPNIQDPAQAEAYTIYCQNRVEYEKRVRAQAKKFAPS
PAD4 FP conf – human PAD4 inhibitors, confirmation, biochemical, fluorescence polarization. shares compounds with PAD4 FP inh. recombinant PAD4, RCA probe fluorescence polarization. inhibition, % at 6.36 µM. actives 28% (n = 1,200);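 active = mean inhibition across replicates above the hit cutoff set by the earlier primary screen, cut at about 15% in these data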;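 also: inhibitors block active-site labeling by the probe so polarization falls; 0% = PAD4 with probe and DMSO and 100% = probe without PAD4 enzyme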
The depositor's hits bear a star; nt = no result given; + = active, no number. Sampled rows, rich in hits. Any-hit rate of the full collection: about 1.6%.

SMILES | JMJD2C inh | PAD4 FP inh | TDP2 inh | GSTO1 counter | Apaf-1 inh | UBC9 SUMO inh | PAD4 FP conf
C/C(=N\NC(=O)c1ccccc1[N+](=O)[O-])c1ccc(Br)s1 | -3 | 2 | -4 | -1 | -6 | -17 | nt
O=C(CSCc1ccccc1Cl)NCCSc1ccccn1 | -2 | 16* | 1 | 7 | 3 | 9 | 1
CCC(=O)Nc1ccccc1C(=O)C(=O)Nc1ccccc1 | -1 | 20* | 10 | 5 | -2 | 8 | 0
CCCCCCCCN1C(=O)[C@@H](CC(=O)N2CCCC2)C[C@@]2(C(=O)OC)C1=C[C@H](COCc1ccccc1)O[C@@H]2C | nt | nt | -1 | nt | nt | nt | nt
CCOC(=O)c1cc(C)sc1NC(=O)CSc1nnnn1C | 7 | 2 | -18 | 1 | -1 | -11 | nt
COC(=O)C1CN(Cc2ccccc2)CCS(=O)(=O)N1Cc1ccc(C)cc1 (stereo not drawn) | nt | nt | 0 | nt | nt | nt | nt
NC(N)=N/N=C/c1ccccc1 | -1 | -2 | 5 | 3 | -8 | 7 | nt
Cc1nc2ccccc2n2c(O)c(CC(=O)O)cc12 | 1 | 75* | 8 | 14 | -21 | 4 | 39*
COc1cc2ccccc2cc1C(=O)NC1CCC(C)CC1 (stereo not drawn) | -6 | 16* | 6 | nt | 15 | nt | 4
CCCc1c(O)nc(SCCN(CCC)CCC)[nH]c1=O | 4 | 48* | -2 | 2 | -18 | -6 | 4
CN(C)C(CNC(=O)c1cc2ccccc2o1)c1ccco1 (stereo not drawn) | -1 | 88* | 7 | nt | 3 | nt | 3
CCCCNc1c(-c2ccc(OC)c(SC3CCCCC3)c2)nc2cnccn12 | 1 | 2 | nt | 3 | 36 | nt | nt
CC1(C)c2ccccc2N2CCC(=O)NC21/C=C/c1ccco1 (stereo not drawn) | 8 | 17* | 7 | 4 | 16 | 16 | -3
O=C(CCCl)NC1CCCCN(Cc2ccc(OC(F)(F)F)cc2)C1=O (stereo not drawn) | nt | nt | -14 | nt | nt | nt | nt
CC1CN(c2ccc(NC(=S)Nc3ccc(N4CC(C)OC(C)C4)cc3)cc2)CC(C)O1 (stereo not drawn) | 9 | 20* | 5 | 12 | -6 | -6 | 7
C#CC1(O)C2C=C(OC)C(=O)C1C(c1ccccc1)C2C (stereo not drawn) | nt | nt | 3 | nt | nt | nt | nt
N#CC1=C(N)NC(SCC(=O)O)=C(C#N)C12CCCC2 | -5 | 2 | 2 | -9 | 7 | 12 | nt
CC(C)(C)c1ccc(Cn2nnc3c(=O)[nH]c(C4CCN(C(=O)Cc5cccs5)CC4)nc32)cc1 | -11 | 37* | -4 | 9 | 37 | -28 | -6
O=C1[C@H]2C[C@@]3(n4ccc5ccccc54)c4ccccc4N(S(=O)(=O)c4ccccc4)[C@H]3N2C(=O)CN1Cc1ccccc1 | nt | nt | -8 | nt | nt | nt | nt
CC(C)Cn1c(N)c(C(=O)COC(=O)Cc2cccs2)c(=O)n(C)c1=O | 1 | 46* | 7 | 0 | 1 | 12 | 2
Cc1nc2cc(C(=O)N3CCN(C(=O)C(Cl)Cl)CC3)ccc2n1C1CCCC1 | nt | nt | -1 | nt | nt | nt | nt
O=C(O)c1cccc(-n2sc3ccccc3c2=O)c1 | 1 | 56* | -8 | nt | 8 | nt | 46*
Cc1ccc(NC(=O)c2ccc(=O)[nH]n2)cc1S(=O)(=O)Nc1ccc(SC(F)F)cc1 | 3 | 22* | -4 | nt | 3 | nt | 5
COCCOC(=O)C(C#N)c1nc2ccccc2nc1N1CCCC1 (stereo not drawn) | -9 | 18* | 0 | 5 | 6 | 21 | 9
CCOC(=O)N1C(=O)C[C@](Sc2ccc(OC)cc2)(C(=O)N(C)C)[C@H]1c1ccc(OC)cc1 | nt | nt | 1 | nt | nt | nt | nt
SMILES | JMJD2C inh | PAD4 FP inh | TDP2 inh | GSTO1 counter | Apaf-1 inh | UBC9 SUMO inh | PAD4 FP conf
O=C(Nc1ccccn1)c1ccc(Cl)c(S(=O)(=O)N2CCOCC2)c1 | -15 | -1 | 7 | -3 | 4 | 13 | nt
C#CCN1CC(N2CCN(CCO)CC2)CS1(=O)=O (stereo not drawn) | nt | nt | -8 | nt | nt | nt | nt
CCNc1cc(O)ccc1C | 6 | 122* | nt | nt | 9 | nt | 53*
CC(=O)N(Cc1cc(=O)[nH]c2ccccc12)c1ccccc1 | -8 | 6 | 12 | -2 | -6 | 12 | nt
CN(C)CCCNc1cn[nH]c(=O)c1Cl | 12 | 60* | 7 | -5 | -23 | 9 | 3
CC(C)(C)c1ccc(S(=O)(=O)N2CCCC2C(=O)N2CCN(c3ccccc3)CC2)cc1 (stereo not drawn) | nt | nt | -13 | nt | nt | nt | nt
Cn1c(CN2CCOCC2)nnc1SCC(=O)Nc1ccc2c(c1)OCCO2 | -11 | 42* | -3 | -5 | -3 | 25 | 10
CN(C)c1nc(N/N=C/c2c[nH]c3ccccc23)nc(N2CCOCC2)n1 | -1 | 0 | 1 | 3 | -3 | 5 | nt
CCOC(=O)N1CCN(C(=O)C[C@H]2C[C@@]3(C(=O)OC)C(=C[C@H](C4CCCC4)O[C@@H]3C)N(CCC3=CCCCC3)C2=O)CC1 | nt | nt | -1 | nt | nt | nt | nt
NS(=O)(=O)c1ccc(N/N=C/c2ccccc2C(=O)O)c([N+](=O)[O-])c1 | 27 | 7 | 10 | 6 | -8 | 9 | nt
O=C(CN1CCN(c2ccccn2)CC1)Nc1nc2ccccc2s1 | -22 | 18* | 4 | 8 | -9 | 22 | 6
COc1ccc(OC)c(N(C)S(=O)(=O)c2ccc3c(c2)N(C(C)=O)CCO3)c1 | 4 | 18* | 4 | 2 | -3 | -3 | -2
Cc1ccccc1C1CC(=O)Oc2cc(O)ccc21 (stereo not drawn) | nt | 82* | nt | nt | 8 | nt | 78*
Cc1ccc2nc(NC(=O)CSc3nncc(=O)n3N)sc2c1 | 0 | 19* | 9 | 10 | -12 | 28 | 8
CN(C)CCN(Cc1ccccc1)c1ccccn1 | -6 | 73* | -6 | 6 | -7 | -1 | 7
Cc1ccc(CSc2nnc(-c3cc(-c4ccc(C)cc4)n[nH]3)n2N)cc1 | nt | nt | -1 | nt | nt | nt | nt
O=c1c2cc(F)ccc2sn1-c1ccccc1 | 7 | 41* | 4 | nt | 5 | nt | 36*
C=CCN(C(=O)c1csnn1)C(C(=O)NCc1ccc(F)cc1)c1ccccc1 (stereo not drawn) | 3 | -4 | -16 | -2 | -1 | -16 | nt
